According to ChEMBL document CHEMBL1158487, “Small molecule chloropyramine hydrochloride (C4) targets the binding site of focal adhesion kinase and vascular endothelial growth factor receptor 3 and suppresses breast cancer growth in vivo” (J Med Chem, 2009):
Active and inactive are the calls of the source. The calls are words filed in the database; no cut-off is given here.

How the values were obtained:
[1] = test system: SAOS-2; assay: Cytotoxicity against human Saos2 cells after 72 hrs by MTS assay; assay type: functional, cell-based; details: SAOS-2, 72 h
How it was run: (§1)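 MTS viability assay, read as mitochondrial dehydrogenase activity of metabolically active cells. Cells were seeded at 5.0 × 10^3 per well and attached overnight. Fresh medium with or without compound was added, followed by 72 h exposure at increasing concentrations. Error shown as ±SEM.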

[2] = molecular target: Vascular endothelial growth factor receptor 3 (Homo sapiens) (UniProt P35916); assay: Inhibition of VEGFR3 phosphorylation in human MCF7 cells expressing VEGFR3 assessed as complete dephosphorylation at Tyr1063/1068 activation loop at 1 to 10 uM by Western blotting; assay type: cell-based; details: TDE = time-dependent effect
Sequence of Vascular endothelial growth factor receptor 3 (Homo sapiens) (P35916 whole entry): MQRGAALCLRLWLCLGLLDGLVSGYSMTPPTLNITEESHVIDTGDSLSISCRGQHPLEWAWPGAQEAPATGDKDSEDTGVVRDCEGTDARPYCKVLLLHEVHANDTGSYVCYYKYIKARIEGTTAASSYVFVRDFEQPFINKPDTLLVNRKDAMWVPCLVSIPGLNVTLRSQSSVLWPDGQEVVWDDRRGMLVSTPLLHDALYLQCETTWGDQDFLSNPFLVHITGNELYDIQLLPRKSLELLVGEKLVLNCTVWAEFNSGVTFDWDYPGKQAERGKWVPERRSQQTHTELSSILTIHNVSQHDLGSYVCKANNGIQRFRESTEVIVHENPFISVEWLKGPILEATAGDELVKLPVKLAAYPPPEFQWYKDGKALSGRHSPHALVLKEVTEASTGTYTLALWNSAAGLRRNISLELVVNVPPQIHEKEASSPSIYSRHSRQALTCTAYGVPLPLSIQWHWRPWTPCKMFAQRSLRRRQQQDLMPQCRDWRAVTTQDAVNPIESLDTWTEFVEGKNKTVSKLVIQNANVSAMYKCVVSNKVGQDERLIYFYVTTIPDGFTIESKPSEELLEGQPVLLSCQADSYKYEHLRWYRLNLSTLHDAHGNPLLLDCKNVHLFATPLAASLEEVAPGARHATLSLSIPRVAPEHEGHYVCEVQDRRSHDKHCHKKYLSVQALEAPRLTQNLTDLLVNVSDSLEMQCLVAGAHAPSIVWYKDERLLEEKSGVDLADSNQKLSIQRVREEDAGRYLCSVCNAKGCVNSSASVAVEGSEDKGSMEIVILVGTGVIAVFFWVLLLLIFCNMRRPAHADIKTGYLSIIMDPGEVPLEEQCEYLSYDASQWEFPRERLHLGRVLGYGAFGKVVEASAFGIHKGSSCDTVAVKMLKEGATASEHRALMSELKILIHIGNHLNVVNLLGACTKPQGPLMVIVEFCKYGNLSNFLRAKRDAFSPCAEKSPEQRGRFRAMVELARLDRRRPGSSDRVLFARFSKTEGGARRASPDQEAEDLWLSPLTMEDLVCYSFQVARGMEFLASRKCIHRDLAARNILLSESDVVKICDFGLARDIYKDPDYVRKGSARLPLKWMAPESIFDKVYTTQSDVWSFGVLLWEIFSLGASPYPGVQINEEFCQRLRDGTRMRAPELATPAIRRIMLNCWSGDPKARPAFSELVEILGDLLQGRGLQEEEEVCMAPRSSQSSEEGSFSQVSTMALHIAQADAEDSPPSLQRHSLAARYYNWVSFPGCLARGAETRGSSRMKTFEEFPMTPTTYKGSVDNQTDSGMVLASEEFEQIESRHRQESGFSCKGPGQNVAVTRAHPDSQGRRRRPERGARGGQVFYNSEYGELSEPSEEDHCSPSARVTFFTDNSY

[3] = test system: MCF7; assay: Induction of apoptosis in human MCF7 cells expressing VEGFR3 at 10 uM after 48 hrs by TUNEL assay; assay type: functional
[4] = molecular target: Vascular endothelial growth factor receptor 3 (Homo sapiens) (UniProt P35916); assay: Inhibition of VEGFR3 phosphorylation in human BT474 cells assessed as complete dephosphorylation at Tyr1063/1068 activation loop after 24 hrs by Western blotting; assay type: cell-based; details: BT-474
How it was run: (§2)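 BT474 cells were exposed for 24 h to increasing doses (1 and 10 µM). Western blots of lysates were probed with a phospho-specific VEGFR-3 antibody for Tyr1063/1068 in the kinase activation loop.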

[5] = molecular target: Focal adhesion kinase 1 (Homo sapiens) (UniProt Q05397); assay: Inhibition of FAK phosphorylation in human BT474 cells assessed as decrease in total phosphorylation at 10 uM after 24 hrs by immunoprecipitation technique; assay type: cell-based; details: BT-474
Sequence of Focal adhesion kinase 1 (Homo sapiens) (Q05397 2-1052 limits assumed): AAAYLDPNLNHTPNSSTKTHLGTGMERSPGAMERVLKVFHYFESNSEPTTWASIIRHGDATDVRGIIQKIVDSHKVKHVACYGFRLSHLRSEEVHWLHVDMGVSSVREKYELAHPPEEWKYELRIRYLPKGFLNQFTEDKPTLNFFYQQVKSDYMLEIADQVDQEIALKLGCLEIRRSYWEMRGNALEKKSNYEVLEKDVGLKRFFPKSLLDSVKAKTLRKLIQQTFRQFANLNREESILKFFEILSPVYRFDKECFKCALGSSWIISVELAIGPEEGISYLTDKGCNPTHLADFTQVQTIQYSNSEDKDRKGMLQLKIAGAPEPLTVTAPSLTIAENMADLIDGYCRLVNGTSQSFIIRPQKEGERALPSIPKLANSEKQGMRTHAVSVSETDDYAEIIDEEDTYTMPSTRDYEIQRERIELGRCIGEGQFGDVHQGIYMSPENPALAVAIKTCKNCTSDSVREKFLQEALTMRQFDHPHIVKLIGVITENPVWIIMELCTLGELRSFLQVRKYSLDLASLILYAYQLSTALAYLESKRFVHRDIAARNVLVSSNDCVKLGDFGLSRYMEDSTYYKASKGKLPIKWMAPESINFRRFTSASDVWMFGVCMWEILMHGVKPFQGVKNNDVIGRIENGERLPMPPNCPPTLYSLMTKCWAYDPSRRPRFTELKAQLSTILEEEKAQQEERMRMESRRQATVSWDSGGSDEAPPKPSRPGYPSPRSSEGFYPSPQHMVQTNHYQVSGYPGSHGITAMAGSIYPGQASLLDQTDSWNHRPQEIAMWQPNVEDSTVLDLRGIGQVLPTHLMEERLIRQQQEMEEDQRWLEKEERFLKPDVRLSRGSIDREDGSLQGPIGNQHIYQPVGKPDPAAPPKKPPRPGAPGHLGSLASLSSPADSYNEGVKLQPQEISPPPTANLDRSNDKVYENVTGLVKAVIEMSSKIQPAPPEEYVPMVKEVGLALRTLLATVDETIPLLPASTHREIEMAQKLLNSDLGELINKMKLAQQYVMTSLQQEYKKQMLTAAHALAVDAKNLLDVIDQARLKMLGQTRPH
How it was run: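 MCF7-VEGFR-3 and BT474 cells were treated for 24 h at 10 µM or 1 µM. FAK was immunoprecipitated and blotted with anti-phosphotyrosine antibody 4G10 to assess total FAK tyrosine phosphorylation.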

[6] = test system: BT-474; assay: Cytotoxicity against human BT474 cells assessed as cell viability at 0.1 to 10 uM by MTS assay; assay type: functional, cell-based
How it was run: (§3)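 MTS cell survival assay. Cells were plated at 5.0 × 10^3 per well and allowed to attach overnight, then given fresh medium with or without compound for the designated time. Absorbance was read per the kit protocol. Mean ± SEM of three or more independent experiments.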

[7] = test system: MCF7; assay: Antiproliferative activity against human MCF7 cells expressing VEGFR3 at 0.1 to 10 uM by BrdU incorporation assay; assay type: functional, cell-based; details: TDE = time-dependent effect
How it was run: (§4)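 Cells plated at 2.5 × 10^3 per well and allowed to attach overnight. Fresh growth medium with or without compound was added along with BrdU labelling reagent, and cells were incubated for the set time. BrdU incorporation was then read with a kit per the manufacturer. Data are mean ± SEM of three or more independent experiments, compared by two-tailed Student's t test.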

[8] = molecular target: Vascular endothelial growth factor receptor 3 (Homo sapiens) (UniProt P35916); assay: Inhibition of VEGFR3 phosphorylation in human MCF7 cells expressing VEGFR3 assessed as complete dephosphorylation at Tyr1063/1068 activation loop after 24 hrs by Western blotting; assay type: cell-based
[9] = Cytotoxicity against human MCF10A cells assessed as cell viability at 100 uM by MTS assay; assay type: cell-based; details: mcf-10a; how it was run: as §3
[10] = molecular target: Vascular endothelial growth factor receptor 3 (Homo sapiens) (UniProt P35916); assay: Inhibition of VEGFR3 phosphorylation in human MCF7 cells expressing VEGFR3 assessed as complete dephosphorylation at Tyr1063/1068 activation loop at 10 uM by Western blotting; assay type: cell-based
[11] = test system: BT-474; assay: Induction of apoptosis in human BT474 cells at 10 uM by TUNEL assay; assay type: functional
[12] = test system: A-375; assay: Cytotoxicity against human A375 cells after 72 hrs by MTS assay; assay type: functional, cell-based; details: A-375, 72 h; how it was run: as §1
[13] = test system: BT-474; assay: Cytotoxicity against human BT474 cells after 72 hrs by MTS assay; assay type: functional, cell-based; details: BT-474, 72 h; how it was run: as §1
[14] = molecular target: Vascular endothelial growth factor receptor 3 (Homo sapiens) (UniProt P35916); assay: Inhibition of VEGFR3 phosphorylation in human MCF7 cells expressing VEGFR3 cells assessed as partial dephosphorylation at Tyr1063/1068 activation loop at 1 uM after 24 hrs by Western blotting; assay type: cell-based
[15] = test system: COLO 205; assay: Cytotoxicity against human COLO205 cells assessed as cell viability after 72 hrs by MTS assay; assay type: functional, cell-based; details: COLO 205, 72 h; how it was run: as §1
[16] = test system: MCF7; assay: Cytotoxicity against human MCF7 cells expressing VEGFR3 assessed as cell viability at 1 uM after 48 hrs by MTS assay; assay type: functional, cell-based
How it was run: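 Viability measured by MTS after 48 h exposure. Cells were seeded at 5.0 × 10^3 per well and attached overnight before compound-containing medium was added. BT474 is a […] subclone grown in RPMI-1640 with 10% FBS and 250 µg/ml insulin. MCF7 stable clones carried either empty pcDNA3 or VEGFR-3. Mean ± SEM, ≥3 experiments, two-tailed t test.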

[17] = test system: MCF7; assay: Induction of apoptosis in human MCF7 cells expressing VEGFR3 after 48 hrs by TUNEL assay; assay type: functional, cell-based
[18] = molecular target: Vascular endothelial growth factor receptor 3 (Homo sapiens) (UniProt P35916); assay: Inhibition of VEGFR3 phosphorylation in human BT474 cells assessed as partial dephosphorylation at Tyr1063/1068 activation loop at 1 uM after 24 hrs by Western blotting; assay type: cell-based; details: BT-474
[19] = molecular target: Vascular endothelial growth factor receptor 3 (Homo sapiens) (UniProt P35916); assay: Inhibition of VEGFR3 phosphorylation in human BT474 cells assessed as partial dephosphorylation at Tyr1063/1068 activation loop after 24 hrs by Western blotting; assay type: cell-based; details: BT-474; how it was run: as §2
[20] = test system: MCF7; assay: Induction of apoptosis in human MCF7 cells expressing VEGFR3 assessed as PARP degradation after 48 hrs; assay type: functional, cell-based
[21] = test system: BT-474; assay: Decrease in colocalization of FAK-VEGFR3 complex in human BT474 cells at 10 uM after 24 hrs by confocal microscopy; assay type: functional; design: scale not given: the % may be the effect or the level left
How it was run: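 Cells were treated for 24 h with DMSO or 10 µM compound, then dual-immunostained for FAK (Alexa Fluor 488) together with VEGFR-3 or paxillin (Alexa Fluor 546). Confocal microscopy with scatter-plot analysis gave the percentage of colocalized molecules.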

[22] = test system: MCF7; assay: Antiproliferative activity against human MCF7 cells expressing VEGFR3 after 48 hrs by BrdU incorporation assay; assay type: functional, cell-based; how it was run: as §4
[23] = test system: MCF7; assay: Antitumor activity against human MCF7 cells expressing VEGFR3 xenografted in nude-foxn1nu mouse assessed as reduction in tumor growth at 30 mg/kg after 21 days relative to control; assay type: functional, organism-based; design: dose 30 mg/kg
[24] = test system: PANC-1; assay: Cytotoxicity against human PANC1 cells after 72 hrs by MTS assay; assay type: functional, cell-based; details: PANC-1, 72 h; how it was run: as §1
[25] = test system: MCF7; assay: Induction of apoptosis in human MCF7 cells assessed as procaspase 8 activation after 48 hrs; assay type: functional, cell-based
[26] = test system: MCF7; assay: Antiproliferative activity against human MCF7 cells at 10 uM after 48 hrs by BrdU incorporation assay; assay type: functional, cell-based; how it was run: as §4
[27] = molecular target: Vascular endothelial growth factor receptor 3 (Homo sapiens) (UniProt P35916); assay: Inhibition of VEGFR3 phosphorylation in human MCF7 cells expressing VEGFR3 assessed as partial dephosphorylation at Tyr1063/1068 activation loop at 1 to 10 uM by Western blotting; assay type: cell-based; details: TDE = time-dependent effect
[28] = test system: MDA-MB-231; assay: Cytotoxicity against human MDA-MB-231 cells after 72 hrs by MTS assay; assay type: functional, cell-based; details: MDA-MB-231, 72 h; how it was run: as §1

CN(C)CCN(Cc1ccc(Cl)cc1)c1ccccn1.Cl [CHLORPYRAMIN HYDROCHLORIDE]
IC50 [1]: 1000 nM
Activity [2]: tde
Activity [3]: 76%
Activity [4]: Dose-dependent effect
Activity [5]: Active
Activity [6]: Active
Activity [7]: tde
Activity [8]: Dose-dependent effect
Activity [9]: Active
Activity [10]: Active
Activity [11]: 60%
IC50 [12]: 1000 nM
IC50 [13]: 1000 nM
Activity [14]: Active
IC50 [15]: 1000 nM
Activity [16]: Active
Activity [17]: Dose-dependent effect
Activity [18]: Active
Activity [19]: Dose-dependent effect
Activity [20]: Dose-dependent effect
Activity [21]: 45%
Activity [22]: Dose-dependent effect
Activity [23]: inactive
IC50 [24]: 1000 nM
Activity [25]: Dose-dependent effect
Activity [26]: inactive
Activity [27]: tde
IC50 [28]: 1000 nM
